Our source for the IC50 and inhibition values is ChEMBL document CHEMBL3352570, “ST7612AA1, a thioacetate-ω(γ-lactam carboxamide) derivative selected from a novel generation of oral HDAC inhibitors” (J Med Chem, 2014).

SMILES strings stand for the structures. Calls of active or inactive are those of the source. The rule behind the calls is not given here.

By IC50 is commonly meant the concentration needed to halve the response being measured. Lower therefore signals greater potency.

For test [1], the target named is Histone deacetylase 3 (Homo sapiens, UniProt O15379). Nature of the test: Inhibition of HDAC3 (unknown origin) using fluorogenic tetrapeptide RHKK(Ac) substrate by fluorescence assay.
The target of test [2] is T1, Protein deacetylase HDAC6 (Homo sapiens, UniProt Q9UBN7).
T1 sequence (Q9UBN7 whole entry): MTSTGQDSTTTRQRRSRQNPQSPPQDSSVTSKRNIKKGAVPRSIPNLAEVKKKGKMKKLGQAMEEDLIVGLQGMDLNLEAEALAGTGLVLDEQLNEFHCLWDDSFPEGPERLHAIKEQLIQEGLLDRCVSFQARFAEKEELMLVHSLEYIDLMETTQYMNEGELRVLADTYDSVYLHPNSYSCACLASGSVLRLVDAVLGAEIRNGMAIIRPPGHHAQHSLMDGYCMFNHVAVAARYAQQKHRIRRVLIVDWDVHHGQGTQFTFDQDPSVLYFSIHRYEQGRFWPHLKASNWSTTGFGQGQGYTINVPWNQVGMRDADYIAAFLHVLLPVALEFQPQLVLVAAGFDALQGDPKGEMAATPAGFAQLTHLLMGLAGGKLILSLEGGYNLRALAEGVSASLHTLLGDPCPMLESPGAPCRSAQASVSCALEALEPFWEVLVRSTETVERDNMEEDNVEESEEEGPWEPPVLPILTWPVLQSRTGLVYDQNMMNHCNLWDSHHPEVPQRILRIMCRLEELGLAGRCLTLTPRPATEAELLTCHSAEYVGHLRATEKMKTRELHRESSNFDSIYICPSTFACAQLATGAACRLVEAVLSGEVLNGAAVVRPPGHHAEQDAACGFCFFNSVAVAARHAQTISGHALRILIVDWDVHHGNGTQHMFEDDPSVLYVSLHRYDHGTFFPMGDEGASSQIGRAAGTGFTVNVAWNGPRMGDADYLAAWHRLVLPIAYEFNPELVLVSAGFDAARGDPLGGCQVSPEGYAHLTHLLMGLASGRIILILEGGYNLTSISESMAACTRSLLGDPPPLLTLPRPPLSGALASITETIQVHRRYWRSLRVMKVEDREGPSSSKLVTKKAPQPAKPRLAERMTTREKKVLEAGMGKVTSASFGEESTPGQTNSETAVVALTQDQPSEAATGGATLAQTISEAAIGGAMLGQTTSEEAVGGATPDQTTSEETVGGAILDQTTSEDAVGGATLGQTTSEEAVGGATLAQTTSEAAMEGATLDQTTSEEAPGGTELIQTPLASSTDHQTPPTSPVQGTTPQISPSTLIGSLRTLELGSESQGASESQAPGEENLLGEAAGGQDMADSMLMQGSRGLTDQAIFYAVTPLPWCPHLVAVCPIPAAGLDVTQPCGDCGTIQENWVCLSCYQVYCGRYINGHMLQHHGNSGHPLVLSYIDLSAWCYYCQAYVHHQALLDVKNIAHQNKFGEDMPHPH
Nature of the test: Inhibition of HDAC6 (unknown origin) using fluorogenic tetrapeptide RHKK(Ac) substrate by fluorescence assay.

Test [3] addresses T2, Histone deacetylase 11 (Homo sapiens, UniProt Q96DB2).
T2 sequence (Q96DB2 whole entry): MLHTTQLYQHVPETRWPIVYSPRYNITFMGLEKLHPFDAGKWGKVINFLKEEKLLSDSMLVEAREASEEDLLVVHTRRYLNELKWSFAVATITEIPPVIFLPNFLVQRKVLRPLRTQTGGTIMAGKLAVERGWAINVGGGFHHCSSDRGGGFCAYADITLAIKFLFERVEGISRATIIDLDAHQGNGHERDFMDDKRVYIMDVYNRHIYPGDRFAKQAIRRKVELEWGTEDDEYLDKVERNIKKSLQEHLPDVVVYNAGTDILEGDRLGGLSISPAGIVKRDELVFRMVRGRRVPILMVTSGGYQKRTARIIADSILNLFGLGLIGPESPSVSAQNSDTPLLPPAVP
Nature of the test: Inhibition of HDAC11 (unknown origin) using fluorogenic tetrapeptide RHKK(Ac) substrate by fluorescence assay.

Test [4] deals with T3, Polyamine deacetylase HDAC10 (Homo sapiens, UniProt Q969S8).
T3 sequence (Q969S8 whole entry): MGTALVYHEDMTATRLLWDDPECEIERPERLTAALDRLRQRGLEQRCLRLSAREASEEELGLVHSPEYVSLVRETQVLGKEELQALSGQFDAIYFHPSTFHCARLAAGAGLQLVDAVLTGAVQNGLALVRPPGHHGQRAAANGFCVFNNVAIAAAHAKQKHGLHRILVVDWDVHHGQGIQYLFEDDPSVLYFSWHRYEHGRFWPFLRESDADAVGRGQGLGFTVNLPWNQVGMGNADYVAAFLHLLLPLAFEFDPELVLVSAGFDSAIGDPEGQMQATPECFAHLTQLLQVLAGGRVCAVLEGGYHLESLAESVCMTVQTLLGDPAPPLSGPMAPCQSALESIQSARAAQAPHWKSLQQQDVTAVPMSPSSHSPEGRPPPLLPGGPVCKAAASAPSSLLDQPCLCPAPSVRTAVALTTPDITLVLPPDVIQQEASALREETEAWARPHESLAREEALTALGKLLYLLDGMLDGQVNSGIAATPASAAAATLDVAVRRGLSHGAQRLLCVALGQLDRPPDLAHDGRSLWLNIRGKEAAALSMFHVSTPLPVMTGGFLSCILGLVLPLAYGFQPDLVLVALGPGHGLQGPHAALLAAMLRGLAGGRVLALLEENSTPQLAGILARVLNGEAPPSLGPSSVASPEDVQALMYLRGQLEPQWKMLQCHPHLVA
The experiment in a line: Inhibition of HDAC10 (unknown origin) using fluorogenic tetrapeptide RHKK(Ac) substrate by fluorescence assay.

In test [5] the target is T4, Histone deacetylase 2 (Homo sapiens, UniProt Q92769). Nature of the test: Inhibition of HDAC2 (unknown origin) using fluorogenic tetrapeptide RHKK(Ac) substrate at <50 uM by fluorescence assay. In short, it runs like this:
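Fluorogenic assay with the tetrapeptide RHKK(Ac) substrate (p53 residues 379–382) at 50 μM.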

Test [6] deals with T5, Histone deacetylase 8 (Homo sapiens, UniProt Q9BY41).
T5 sequence (Q9BY41 whole entry): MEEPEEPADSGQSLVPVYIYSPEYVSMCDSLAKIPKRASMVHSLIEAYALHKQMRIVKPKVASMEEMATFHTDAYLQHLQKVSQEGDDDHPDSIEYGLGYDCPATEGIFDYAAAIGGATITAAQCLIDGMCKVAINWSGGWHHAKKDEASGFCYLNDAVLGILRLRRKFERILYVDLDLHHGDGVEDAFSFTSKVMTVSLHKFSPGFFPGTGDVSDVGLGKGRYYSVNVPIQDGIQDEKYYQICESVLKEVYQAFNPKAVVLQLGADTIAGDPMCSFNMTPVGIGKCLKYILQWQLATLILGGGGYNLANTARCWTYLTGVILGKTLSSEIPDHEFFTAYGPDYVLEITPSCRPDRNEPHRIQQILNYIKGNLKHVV
Nature of the test: Inhibition of HDAC8 (unknown origin) using fluorogenic tetrapeptide RHK(Ac)K(Ac) substrate by fluorescence assay.

Test [7] has as its target Histone deacetylase 1 (Homo sapiens, UniProt Q13547). The experiment in a line: Inhibition of HDAC1 (unknown origin) using fluorogenic tetrapeptide RHKK(Ac) substrate by fluorescence assay.
Test [8] concerns NCI-H460. Nature of the test: Cytotoxicity against human NCI-H460 cells after 24 hrs by SRB assay. The class given is functional, cell-based. The conditions noted are these: NCI-H460, 24 h. The gist of the method: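 NCI-H460 cells were grown in RPMI-1640 with L-glutamine, 10% heat-inactivated FCS and 50 μg/mL gentamicin. Cells were seeded at about 10% confluence and allowed to recover for 24 h. They were exposed to varying concentrations for 24 h, washed, then cultured a further 48 h. Surviving cells were measured by SRB. IC50 is the 50% reduction in cell number versus vehicle, from dose–response curve fitting; means of at least three experiments.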
(In general: Sulforhodamine B stains cellular protein and so reports cell mass.)

Test [9] has as its target T4, Histone deacetylase 2. The experiment in a line: Inhibition of HDAC2 (unknown origin) using fluorogenic tetrapeptide RHKK(Ac) substrate by fluorescence assay.

Histone deacetylase 3, sequence (O15379 whole entry): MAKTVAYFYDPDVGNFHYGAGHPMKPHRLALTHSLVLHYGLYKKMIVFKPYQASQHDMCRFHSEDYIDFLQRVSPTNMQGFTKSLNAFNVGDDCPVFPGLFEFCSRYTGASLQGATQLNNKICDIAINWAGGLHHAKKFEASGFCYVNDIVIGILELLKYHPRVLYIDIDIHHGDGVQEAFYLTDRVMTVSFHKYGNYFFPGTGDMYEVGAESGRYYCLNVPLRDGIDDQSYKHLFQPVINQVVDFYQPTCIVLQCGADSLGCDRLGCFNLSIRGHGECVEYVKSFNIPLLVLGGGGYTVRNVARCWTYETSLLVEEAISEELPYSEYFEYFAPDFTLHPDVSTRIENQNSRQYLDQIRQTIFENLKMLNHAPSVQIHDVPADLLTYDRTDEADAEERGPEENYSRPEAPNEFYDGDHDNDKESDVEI
T4 sequence (Q92769 whole entry, the tested form may be a part): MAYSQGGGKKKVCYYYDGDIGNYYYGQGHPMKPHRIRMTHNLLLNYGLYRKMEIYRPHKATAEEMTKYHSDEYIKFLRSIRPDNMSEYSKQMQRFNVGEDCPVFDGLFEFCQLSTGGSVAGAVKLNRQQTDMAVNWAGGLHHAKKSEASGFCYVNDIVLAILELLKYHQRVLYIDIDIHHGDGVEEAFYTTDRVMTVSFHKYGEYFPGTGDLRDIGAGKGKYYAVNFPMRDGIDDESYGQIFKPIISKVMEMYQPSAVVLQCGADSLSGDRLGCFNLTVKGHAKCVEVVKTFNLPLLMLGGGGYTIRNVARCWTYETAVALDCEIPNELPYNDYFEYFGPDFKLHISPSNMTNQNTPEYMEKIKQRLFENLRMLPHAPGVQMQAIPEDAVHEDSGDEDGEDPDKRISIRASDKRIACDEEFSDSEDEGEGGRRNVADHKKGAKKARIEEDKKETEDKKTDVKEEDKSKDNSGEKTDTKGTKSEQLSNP
Histone deacetylase 1, sequence (Q13547 whole entry): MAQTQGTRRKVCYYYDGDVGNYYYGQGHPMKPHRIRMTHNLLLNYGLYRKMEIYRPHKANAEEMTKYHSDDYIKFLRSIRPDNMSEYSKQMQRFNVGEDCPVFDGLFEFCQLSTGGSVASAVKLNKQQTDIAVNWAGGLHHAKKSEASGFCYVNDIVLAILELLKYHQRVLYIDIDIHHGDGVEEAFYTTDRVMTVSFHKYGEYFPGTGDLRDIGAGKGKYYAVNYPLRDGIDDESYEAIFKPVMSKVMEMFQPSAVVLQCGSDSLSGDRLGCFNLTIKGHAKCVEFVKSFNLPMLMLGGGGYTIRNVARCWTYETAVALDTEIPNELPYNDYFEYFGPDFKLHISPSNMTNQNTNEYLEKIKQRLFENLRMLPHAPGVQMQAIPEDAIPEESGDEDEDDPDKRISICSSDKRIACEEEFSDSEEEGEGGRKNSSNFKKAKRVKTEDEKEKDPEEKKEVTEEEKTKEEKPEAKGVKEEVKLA

Consider `O=C1CCC[C@@H](C(=O)N[C@@H](CCCCCS)C(=O)N2CCc3ccccc3C2)N1`, for which the IC50 in test [1] was found to be 6.33 µM; in [2], 0.582 µM; in [3], 0.293 µM; in test [4], 6 µM; in [6] it was 2.23 µM; in [7], 2.9 µM. In addition, the inhibition entry in test [5] is “inactive”.

Turning to `CC(=O)SCCCCC[C@H](NC(=O)[C@@H]1CCCC(=O)N1)C(=O)Nc1cccc(C)c1`, the IC50 in test [8] is 0.06 µM.

In test [8], `O=C1CCC[C@@H](C(=O)N[C@@H](CCCCCSSCCCCC[C@H](NC(=O)[C@@H]2CCCC(=O)N2)C(=O)Nc2ccccc2)C(=O)Nc2ccccc2)N1` gave an IC50 of 5.4 µM. Against the preceding molecule, the IC50 is about 90-fold higher.

In [8], `CC(=O)SCCCCC[C@H](NC(=O)[C@@H]1CCC(=O)N1)C(=O)Nc1cccc(C)c1` registered an IC50 of 0.06 µM. This IC50 lies about 90-fold lower than the previous one.

In test [8], `CC(=O)SCCCCC[C@H](NC(=O)[C@H]1CCC(=O)N1)C(=O)Nc1cccc(C(F)(F)F)c1` displayed an IC50 of 0.03 µM.

For `O=C1CCC[C@@H](C(=O)N[C@@H](CCCCCS)C(=O)NCc2cccc(OCc3ccccc3)c2)N1`, the IC50 in test [1] came out at 0.495 µM; in test [9], 2.54 µM; in test [2] it was 0.083 µM; in test [3], 0.293 µM; in test [4] it was 0.658 µM; in [6], 0.009 µM. In test [7], this molecule came in with an IC50 of 0.504 µM.

As for `CC(=O)SCCCCC[C@H](NC(=O)[C@H]1CCC(=O)N1)C(=O)Nc1cccc(C)c1`, in [8], the IC50 was determined as 0.04 µM. In other words, the double-digit nanomolar range.

For the molecule `O=C1CCC[C@@H](C(=O)N[C@@H](CCCCCS)C(=O)Nc2ccccc2)N1`, the IC50 was determined as 0.01 µM in [1]; 0.067 µM in test [9]; 0.006 µM in test [2]; 0.006 µM in test [3]; 0.011 µM in test [4]; 0.416 µM in test [6]. Further, the IC50 in [7] was 0.015 µM.

As for `O=C1CCC[C@@H](C(=O)N[C@@H](CCCCCS)C(=O)NCc2ccc(C(F)(F)F)cc2)N1`, the IC50 in test [1] is 0.475 µM; in [9] it was 1.77 µM; in test [2], 0.139 µM; in [3] it was 0.14 µM; in [4], 0.31 µM; in test [6] it was 0.023 µM. Besides, in [7], the midpoint of inhibition, the IC50, lay at 0.386 µM.

In turn, `CC(=O)SCCCCC[C@H](NC(=O)[C@H]1CCCC(=O)N1)C(=O)Nc1ccccc1` returned an IC50 in [8] of 0.1 µM.

For the molecule `O=C1NC[C@@H](c2ccccc2)[C@H]1C(=O)N[C@@H](CCCCCS)C(=O)Nc1ccccc1`, the IC50 in test [1] worked out at 0.072 µM; in [9] it was 1.9 µM; in [2], 0.035 µM; in test [3], 0.024 µM; in test [4], 0.014 µM; in test [6], 2.57 µM. Moreover, the midpoint of inhibition in test [7], the IC50, lay at 0.074 µM.

In the case of `Cc1cccc(NC(=O)[C@H](CCCCCS)NC(=O)[C@H]2CCC(=O)N2)c1`, the half-maximal inhibitory concentration (IC50) in [1] turned out to be 0.003 µM; in test [9], 0.014 µM; in [2], 0.002 µM; in test [3] it was 0.005 µM; in test [4], 0.004 µM; in [6] it was 0.106 µM. In test [7], this molecule displayed an IC50 of 0.004 µM.

For the molecule `O=C(CCCCCCS)NCc1cccc(OCc2ccccc2)c1`, the IC50 in test [1] was determined as 2.95 µM; in test [9], 14 µM; in [2], 1.77 µM; in test [3], 1.84 µM; in test [4], 2.99 µM; in [6], 0.904 µM. Half-maximal inhibition in [7] (IC50) was put at 3.16 µM.

In the case of `CN1C(=O)CCC[C@H]1C(=O)N[C@@H](CCCCCS)C(=O)Nc1ccccc1`, the IC50 in [1] was 0.007 µM; in test [9], 0.07 µM; in test [2], 0.003 µM; in test [3], 0.005 µM; in test [4], 0.006 µM; in test [6], 0.202 µM. In [7], the midpoint of inhibition, the IC50, lay at 0.011 µM.

As to `O=C(CCCCCCS)NCc1ccc(C(F)(F)F)cc1`, the IC50 in test [1] came to 2.71 µM; in test [9] it was 19.4 µM; in test [2], 5.3 µM; in test [3], 2.07 µM; in [4], 6.29 µM; in test [6] it was 0.373 µM. In test [7], the 50% inhibitory concentration (IC50) is 5.96 µM.

As for `Cc1cccc(NC(=O)[C@H](CCCCCS)NC(=O)[C@@H]2CCCC(=O)N2)c1`, the IC50 in test [1] is 0.001 µM; in [9], 0.015 µM; in test [2], 0.001 µM; in [3] it was 0.001 µM; in test [4], 0.001 µM; in test [6] it was 0.135 µM. Moreover, in test [7], the IC50 stood at 0.002 µM.

On to `Cc1cccc(NC(=O)[C@H](CCCCCS)NC(=O)[C@@H]2CCC(=O)N2)c1`, for which the IC50 in test [1] was determined as 0.004 µM; in test [9] it was 0.013 µM; in test [2], 0.001 µM; in test [3] it was 0.062 µM; in test [4] it was 0.005 µM; in [6] it was 0.106 µM. In addition, the IC50 in [7] was found to be 0.005 µM.

Take `O=C1C[C@@H](C(=O)N[C@@H](CCCCCS)C(=O)Nc2ccccc2)N1`: the IC50 in test [1] was determined as 0.008 µM; in [9], 0.068 µM; in test [2] it was 0.002 µM; in test [3], 0.01 µM; in test [4], 0.009 µM; in test [6], 0.061 µM. This molecule had an IC50 in [7] of 0.008 µM.
